Measurements taken from publication PMC9056854 (RSC Advances, 2020).

Test: Thermal denaturation study
Type: physicochemical
Settings: 3 μM duplex, 10 mM sodium phosphate (pH 7.0), 100 mM NaCl; relative to siRNA 1
Outline: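 UV melting of duplexes at 3 μM in 10 mM sodium phosphate (pH 7.0) with 100 mM NaCl, heated at 0.5 °C min−1. ΔTm is the Tm of the peptide-conjugated duplex minus the Tm of the unmodified duplex.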

Substance	ΔTm [Tm(siRNAmod) − Tm(siRNAunmod)]
5′-GGCCUUUCACUACUCCUACTTR^E-R8A7-3′ [siRNA 3]	+0.5 °C
5′-GGCCUUUCACUACUCCUACTTR^E-R8G7-3′ [siRNA 2]	+0.9 °C
